Experimental findings from PMC8791284 (SLAS discovery : advancing life sciences R & D, 2021) are described below.

Experiment [1] relates to KRAS^G12D-expressing MEFs. Kind of experiment: ATP-based cell viability assay. Set-up: species or system mouse. As to conditions: Suppl. Fig. S3. Put shortly: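 KRAS^G12D- and HRAS^WT-expressing mouse embryonic fibroblasts are dispensed onto plates pre-spotted with test compound from 10 mM stocks. Test compound is used at 5 μM final for the primary screen, or as serial dilutions for dose–response. After 72 h, CellTiter-Glo reagent is added, incubated 15 min, and luminescence is read. Each plate is checked by Z' factor and carries a reference HSP-90 inhibitor dose–response.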

Experiment [2] concerns CDK9 (Ser2-RNA polymerase II phosphorylation). Kind of experiment: Western blot of phospho-Ser2 RNA polymerase II in KRAS^G12D MEFs. As to conditions: 6 h, 0.1, 1 and 10 μM. Type of experiment: cell-based, mouse. Background: In western blotting, separated proteins are transferred to a membrane and probed.
Experiment [3] has as its system BRAF^V600E-expressing MEFs. Kind of experiment: Cell proliferation assay, BRAF^V600E MEFs. Type of experiment: cell-based, mouse. As to conditions: versus other MEF panel lines, Fig. 1E.

As to `CC(C)(C)c1cnc(CSc2cnc(NC(=O)C3CCNCC3)s2)o1` [SNS032], the “sensitivity of KRAS^G12D MEFs versus HRAS^WT MEFs in cell viability assay” value in experiment [1] was “more sensitive”. The “phosphorylation level of Ser2-RNA polymerase II” value in experiment [2] is listed as “diminished the Ser2 phosphorylation level in a dose-dependent manner”.

`CC(C)(C)c1nc(-c2cccc(NS(=O)(=O)c3c(F)cccc3F)c2F)c(-c2ccnc(N)n2)s1` [dabrafenib]: the “specific activity against BRAF^V600E-expressing MEFs” value in experiment [3] is given as “showed specific activity”.

`CCCS(=O)(=O)Nc1ccc(F)c(C(=O)c2c[nH]c3ncc(-c4ccc(Cl)cc4)cc23)c1F` [vemurafenib]: in experiment [3], the “specific activity against BRAF^V600E-expressing MEFs” value was “showed specific activity”.
